Measured values reported in PMC4136688 (Journal of Medicinal Chemistry, 2014).

Columns and labels:
Human glioma T98G cells [1] = test: Time-dependent cellular uptake; type: cell-based; details: 10 μM, over 24 h
Summary of the method: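 T98G glioma cells (EMEM, 10% FBS) seeded 10 000/well, grown 36 h, then exposed to 10 μM test compound for 0, 1, 2, 4, 8, 24 h. After PBS wash, cells lysed in 0.25% Triton X-100/PBS; porphyrin fluorescence read at 415/650 nm. Cell number by CyQuant; uptake expressed as nM compound per cell.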

[2] = In vitro BBB model permeability; type: in vitro ADME, human
Summary of the method: (§1)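 hCMEC/D3 brain endothelial cells grown 48 h on 0.4 μm PET transwell inserts in EBM-2 with 5% FBS, hydrocortisone, ascorbic acid, lipid concentrate, HEPES, bFGF. Test compound or lucifer yellow reference (1 mg/mL in HBSS, pH 6.7–7.8) added apically; basolateral HBSS. 37 °C, 5% CO2; lower chamber sampled at 0, 30, 60 min (five replicates). Fluorescence 415/650 nm (LY 420/540); P by clearance principle.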

Human glioma T98G cells [3] = test: Dark cytotoxicity; type: cell-based; details: read-out: dark toxicity IC50, CellTiter Blue assay, concentrations up to 400 μM, overnight
hCMEC/D3 cells = test: In vitro BBB model permeability; type: in vitro ADME, human; details: hCMEC/D3 monolayer, 1 mg/mL in HBSS, up to 60 min
Summary of the method: as §1

Molecule	time-dependent uptake (in words) (Human glioma T98G cells [1])	Papp A→B [2] [×10⁻⁶ cm/s]	IC50 (Human glioma T98G cells [3]) [µM]	Permeability coefficient P × 10^–6 (hCMEC/D3 cells)
N=C(N)NCCC[C@@H](NC(=O)[C@H](Cc1ccc(O)cc1)NC(=O)CCOCCOCCOCCNc1c(F)c(F)c(-c2c3nc(c(-c4c(F)c(F)c(SCC56BBBBC(BBB5)BBB6)c(F)c4F)c4ccc([nH]4)c(-c4c(F)c(F)c(SCC56BBBBC(BBB5)BBB6)c(F)c4F)c4nc(c(-c5c(F)c(F)c(SCC67BBBBC(BBB6)BBB7)c(F)c5F)c5ccc2[nH]5)C=C4)C=C3)c(F)c1F)C(=O)N[C@@H](Cc1ccccc1)C(=O)NCCC(N)=O [Compound 8]	had the least	1.71 ± 0.06	–	–
5,10,15,20-Tetra(p-carboranylmethylthiotetrafluorophenyl)porphyrin [Compound 1]	accumulated the fastest	–	> 400	1.36 ± 0.04 × 10^–6 cm/s
lucifer yellow [LY, reference compound]	–	–	–	21.7 ± 0.30 × 10^–6 cm/s
